Blank lines part the entries; values can stand above or below the compound they belong to.
Experiments:
Rattus norvegicus [1] = assay: Hypotensive activity in normotensive Wistar rat assessed as systolic blood pressure at 2.5 mg/kg, iv after 30 mins (Rvb=125.6 +/- 7.6 mmHg); format: functional, Artery
Rattus norvegicus [2] = assay: Hypotensive activity in normotensive Wistar rat assessed as diastolic blood pressure at 2.5 mg/kg, iv after 5 mins (Rvb=107.2 +/- 7.3 mmHg); format: functional, Artery
Rattus norvegicus [3] = assay: Hypotensive activity in normotensive Wistar rat assessed as systolic blood pressure at 2.5 mg/kg, iv after 20 mins (Rvb=125.6 +/- 7.6 mmHg); format: functional, Artery
Rattus norvegicus [4] = assay: Hypotensive activity in normotensive Wistar rat assessed as systolic blood pressure at 2.5 mg/kg, iv after 60 mins (Rvb=125.6 +/- 7.6 mmHg); format: functional, Artery
Rattus norvegicus [5] = assay: Hypotensive activity in normotensive Wistar rat assessed as diastolic blood pressure at 2.5 mg/kg, iv after 10 mins (Rvb=107.2 +/- 7.3 mmHg); format: functional, Artery
Rattus norvegicus [6] = assay: Hypotensive activity in normotensive Wistar rat assessed as diastolic blood pressure at 2.5 mg/kg, iv after 60 mins (Rvb=107.2 +/- 7.3 mmHg); format: functional, Artery
Rattus norvegicus [7] = assay: Hypotensive activity in normotensive Wistar rat assessed as diastolic blood pressure at 5 mg/kg, iv after 30 mins (Rvb=125.5 +/- 0.6 mmHg); format: functional, Artery
Rattus norvegicus [8] = assay: Hypotensive activity in normotensive Wistar rat assessed as diastolic blood pressure at 5 mg/kg, iv after 5 mins (Rvb=125.5 +/- 0.6 mmHg); format: functional, Artery
Rattus norvegicus [9] = assay: Hypotensive activity in normotensive Wistar rat assessed as diastolic blood pressure at 5 mg/kg, iv after 10 mins (Rvb=125.5 +/- 0.6 mmHg); format: functional, Artery
Rattus norvegicus [10] = assay: Hypotensive activity in normotensive Wistar rat assessed as diastolic blood pressure at 5 mg/kg, iv after 30 mins (Rvb=120 +/- 1.7 mmHg); format: functional, Artery
Rattus norvegicus [11] = assay: Hypotensive activity in normotensive Wistar rat assessed as diastolic blood pressure at 5 mg/kg, iv after 20 mins (Rvb=120 +/- 1.7 mmHg); format: functional, Artery
Rattus norvegicus [12] = assay: Hypotensive activity in normotensive Wistar rat assessed as diastolic blood pressure at 5 mg/kg, iv after 60 mins (Rvb=120 +/- 1.7 mmHg); format: functional, Artery
Rattus norvegicus [13] = assay: Hypotensive activity in normotensive Wistar rat assessed as systolic blood pressure at 5 mg/kg, iv after 10 mins (Rvb=139 +/- 0.6 mmHg); format: functional, Artery
Rattus norvegicus [14] = assay: Hypotensive activity in normotensive Wistar rat assessed as systolic blood pressure at 5 mg/kg, iv after 30 mins (Rvb=141.3 +/- 6.4 mmHg); format: functional, Artery
Rattus norvegicus [15] = assay: Hypotensive activity in normotensive Wistar rat assessed as diastolic blood pressure at 5 mg/kg, iv after 20 mins (Rvb=126 +/- 4.6 mmHg); format: functional, Artery
Guinea pig spleen α1B = Guinea pig spleen α1B (Cavia porcellus, UniProt H0WBQ9); assay: Antagonist activity at Alpha-1B adrenoceptor in guinea pig spleen assessed as inhibition of noradrenaline-induced contraction after 30 mins; format: functional, tissue-based; conditions: read-out: pA2 (converted)
Procedure, shortened: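 Guinea-pig spleen strips equilibrated 100 min with repeated noradrenaline stimulation and washout. Two cumulative noradrenaline concentration–response curves were run 60 min apart, before and after a 30 min antagonist incubation, with propranolol present throughout to block β-adrenoceptors. Contraction was expressed as % of the first-curve maximum. EC50 was fitted by non-linear regression, and Schild analysis of concentration ratios gave pA2. n ≥ 5.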

[16] = test system: Alpha-1B adrenergic receptor (Cavia porcellus); assay: Antagonist activity at Alpha-1B adrenoceptor in guinea pig spleen assessed as inhibition of noradrenaline-induced contraction after 30 mins
Rattus norvegicus [17] = assay: Hypotensive activity in normotensive Wistar rat assessed as diastolic blood pressure at 5 mg/kg, iv after 60 mins (Rvb=127 +/- 8.1 mmHg); format: functional, Artery
Rattus norvegicus [18] = assay: Hypotensive activity in normotensive Wistar rat assessed as systolic blood pressure at 5 mg/kg, iv after 10 mins (Rvb=142.5 +/- 3.6 mmHg); format: functional, Artery
[19] = biological target: T1, Alpha-1D adrenergic receptor (Rattus norvegicus) (UniProt P23944); assay: (§1) Antagonist activity at Alpha-1D adrenoceptor in Wistar rat thoracic aorta assessed as inhibition of noradrenaline-induced contraction after 30 mins; format: functional, tissue-based
T1 sequence (whole entry): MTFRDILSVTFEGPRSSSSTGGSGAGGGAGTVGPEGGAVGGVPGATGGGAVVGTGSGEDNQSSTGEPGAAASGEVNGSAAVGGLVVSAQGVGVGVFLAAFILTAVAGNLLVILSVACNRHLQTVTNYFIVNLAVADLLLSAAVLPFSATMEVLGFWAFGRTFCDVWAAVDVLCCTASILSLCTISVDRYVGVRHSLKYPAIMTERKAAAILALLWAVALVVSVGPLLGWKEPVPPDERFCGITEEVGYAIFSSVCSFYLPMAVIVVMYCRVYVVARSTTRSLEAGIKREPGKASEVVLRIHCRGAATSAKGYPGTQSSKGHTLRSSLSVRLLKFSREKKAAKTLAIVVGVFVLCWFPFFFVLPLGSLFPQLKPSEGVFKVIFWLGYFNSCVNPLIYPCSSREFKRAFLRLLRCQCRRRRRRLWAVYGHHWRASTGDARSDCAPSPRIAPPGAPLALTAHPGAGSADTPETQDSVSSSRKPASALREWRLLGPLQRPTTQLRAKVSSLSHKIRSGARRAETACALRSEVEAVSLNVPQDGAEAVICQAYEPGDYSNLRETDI
Procedure, shortened: (§2)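 Male Wistar rats (200–350 g) were anaesthetized with thiopental 75 mg/kg ip. Endothelium-denuded thoracic aorta rings (~4 mm) were held in Krebs–Henseleit at 37 °C, pH 7.4, gassed O2/CO2 19:1, at 2 g tension and equilibrated 3 h. Two cumulative noradrenaline curves were run 60 min apart, with 30 min antagonist incubation and continuous propranolol. EC50 came from non-linear regression, and Schild plots gave pA2. n = 5–8.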

[20] = biological target: T2, Alpha-1D adrenergic receptor (Rattus norvegicus, UniProt P23944); assay: as §1; format: functional, tissue-based; conditions: read-out: pA2 (converted); procedure, shortened: as §2
T2 sequence (P23944 whole entry): T1 sequence (whole entry)

Rattus norvegicus [21] = assay: Hypotensive activity in normotensive Wistar rat assessed as diastolic blood pressure at 5 mg/kg, iv after 30 mins (Rvb=127 +/- 8.1 mmHg); format: functional, Artery
Rattus norvegicus [22] = assay: Hypotensive activity in normotensive Wistar rat assessed as diastolic blood pressure at 5 mg/kg, iv after 5 mins (Rvb=119 +/- 1.2 mmHg); format: functional, Artery
Rattus norvegicus [23] = assay: Hypotensive activity in normotensive Wistar rat assessed as diastolic blood pressure at 5 mg/kg, iv after 10 mins (Rvb=119 +/- 1.2 mmHg); format: functional, Artery
Rattus norvegicus [24] = assay: Hypotensive activity in normotensive Wistar rat assessed as systolic blood pressure at 5 mg/kg, iv after 5 mins (Rvb=138 +/- 0.9 mmHg); format: functional, Artery
Rattus norvegicus [25] = assay: Hypotensive activity in normotensive Wistar rat assessed as systolic blood pressure at 5 mg/kg, iv after 60 mins (Rvb=138 +/- 0.9 mmHg); format: functional, Artery
Rattus norvegicus [26] = assay: Hypotensive activity in normotensive Wistar rat assessed as systolic blood pressure at 5 mg/kg, iv after 20 mins (Rvb=138 +/- 0.9 mmHg); format: functional, Artery

Structure (SMILES): COc1ccc(N2CCN(CC(O)CN3CCC(c4ccccc4)(c4ccccc4)C3=O)CC2)cc1.Cl.Cl (configuration not stated)
Activity (Rattus norvegicus [1]): 105.6 mmHg
Activity (Rattus norvegicus [2]): 107 mmHg
Activity (Rattus norvegicus [3]): 107.6 mmHg
Activity (Rattus norvegicus [4]): 105.8 mmHg
Activity (Rattus norvegicus [5]): 96.4 mmHg
Activity (Rattus norvegicus [6]): 88.2 mmHg

Structure (SMILES): Cl.Cl.O=C1N(CC(O)CN2CCN(c3ccccc3)CC2)CCC1(c1ccccc1)c1ccccc1 (configuration not stated)
Activity (Rattus norvegicus [7]): 113.5 mmHg
Activity (Rattus norvegicus [8]): 119 mmHg
Activity (Rattus norvegicus [9]): 118.6 mmHg

Structure (SMILES): COc1ccccc1N1CCN(CC(O)CN2CCC(c3ccccc3)(c3ccccc3)C2=O)CC1.Cl.Cl (configuration not stated)
Activity (Rattus norvegicus [10]): 102.5 mmHg
Activity (Rattus norvegicus [11]): 104 mmHg
Activity (Rattus norvegicus [12]): 98 mmHg
Activity (Rattus norvegicus [13]): 122 mmHg

Structure (SMILES): Cc1ccccc1N1CCN(CC(O)CN2CCC(c3ccccc3)(c3ccccc3)C2=O)CC1.Cl.Cl (configuration not stated)
Activity (Rattus norvegicus [14]): 133 mmHg
Activity (Rattus norvegicus [15]): 119.7 mmHg

Kb (Guinea pig spleen α1B): 281 nM
Activity [16]: Dose-dependent effect
Activity [19]: Dose-dependent effect
Kb [20]: 55 nM
Structure (SMILES): CCOc1ccccc1N1CCN(CC(O)CN2CCC(c3ccccc3)(c3ccccc3)C2=O)CC1.Cl.Cl (configuration not stated)
Activity (Rattus norvegicus [17]): 95.5 mmHg
Activity (Rattus norvegicus [18]): 118 mmHg
Activity (Rattus norvegicus [21]): 96 mmHg

Structure (SMILES): Cl.Cl.O=C1N(CC(O)CN2CCN(c3ccccc3C(F)(F)F)CC2)CCC1(c1ccccc1)c1ccccc1 (configuration not stated)
Activity (Rattus norvegicus [22]): 103 mmHg
Activity (Rattus norvegicus [23]): 106.5 mmHg
Activity (Rattus norvegicus [24]): 126 mmHg
Activity (Rattus norvegicus [25]): 111 mmHg
Activity (Rattus norvegicus [26]): 119 mmHg
